Common to all, as to format: functional
Common to all, as to conditions: read-out: ED50 (the source's name)

For assay [1], the system named is HT-29. The assay can be described thus: Cytotoxicity against human HT-29 cells. In a few lines:
(§1)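 Cell lines were obtained from the American Type Culture Collection. Cytotoxicity was tested in vitro, and values are reported as ED50 in µg/mL.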

In assay [2] the test system is A549. The assay can be described thus: Cytotoxicity against human A549 cells. In a few lines: as §1
Assay [3] concerns P388. The assay is described as follows: Cytotoxicity against mouse P388 cells. In outline: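 Mouse lymphocytic leukemia P-388 cells were supplied by the Pezzuto laboratory at the University of Illinois at Chicago. Cytotoxicity was tested in vitro, and values are reported as ED50 in µg/mL.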

Converted amounts (≈) assume the structure as drawn.

With `C=C1CC/C=C(\C)CCC2=C(C(C)C)C(=O)C[C@@]2(C)CC1=O`, the EC50 in assay [1] was > 50 µg/mL; in assay [2], > 50 µg/mL; in assay [3] it was 3.89 µg/mL (≈ 12.9 µM).
As to `C=C1CC/C=C(\C)CCC2=C(C(C)C)C(=O)C[C@@]2(C)C[C@H]1O` (relative stereo), the EC50 in assay [1] amounted to 9.19 µg/mL (≈ 30.4 µM); in assay [2] it was 8.1 µg/mL (≈ 26.8 µM); in assay [3], 3.82 µg/mL (≈ 12.6 µM).
The like results for `C=C1CC[C@H]2O[C@@]2(C)C/C=C2/[C@@H](C(C)C)C(=O)C[C@]2(C)CC1=O` (relative stereo) were, in that order, 7.84 µg/mL (≈ 24.8 µM), 8.56 µg/mL (≈ 27.1 µM) and 2.48 µg/mL (≈ 7.84 µM).
The matching figures for `C=C1CC[C@@H](OO)C(=C)CCC2=C(C(C)C)C(=O)C[C@@]2(C)CC1=O` (relative stereo): 0.31 µg/mL (≈ 0.932 µM), 0.57 µg/mL (≈ 1.71 µM) and 0.052 µg/mL (≈ 0.156 µM).
The like results for `C=C1CC/C=C(\C)C/C=C2/[C@@H](C(C)C)C(=O)C[C@]2(C)CC1=O` (relative stereo) were, in that order, 27.3 µg/mL (≈ 90.9 µM), > 50 µg/mL and 2.6 µg/mL (≈ 8.65 µM).
For `C=C1CC/C=C(\C)C[C@H]2O[C@@]23[C@@H](C(C)C)C(=O)C[C@]3(C)CC1=O` (relative stereo), the values for the EC50 in assay [1], in assay [2] and in assay [3] were 6.39 µg/mL (≈ 20.2 µM), 7.74 µg/mL (≈ 24.5 µM) and 3.83 µg/mL (≈ 12.1 µM), respectively.

These data come from ChEMBL document CHEMBL1155744, “Cytotoxic dolabellane diterpenes from the Formosan soft coral Clavularia inflata” (2001).
